Experimental data: article PMC2688442 (Analytical biochemistry, 2009)

Legend:
[1] = test system: nNOS in 293T/nNOS cells; assay: Activation of nNOS in 293T/nNOS cells by A23187; format: cell-based, rat; conditions: A23187 5 μM, after the 8 h-incubation, deduced from Fig. 1C
Procedure, shortened: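 HEK 293T cells stably transfected with rat nNOS cDNA (lipofection, Geneticin 0.8 mg/ml selection, single-cell cloning, highest-expressing clone), maintained in DMEM with 0.4 mg/ml Geneticin. At ~80% confluence, cells were exposed to 5 μM A23187 or left untreated, alongside WT 293T cells ± A23187. Nitrite in the culture medium was measured by Griess reagent at different times.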

[2] = test system: 293T/nNOS cells; format: cell-based; conditions: for Cell health after treatment: 293T/nNOS cells during the period of A23187 stimulation; for Cytotoxicity: by visual inspection under a microscope; for Inhibition of cell growth: experimental conditions of the inhibition assay
[3] = test system: nNOS over eNOS; conditions: cited from earlier work
[4] = test system: nNOS over eNOS in rat tissue; conditions: cited from earlier work

| Structure (SMILES) | Cell health after treatment [2] | Cytotoxicity ([2]; 293T/nNOS cells) | Inhibition of cell growth ([2]; 293T/nNOS cells) | also measured |
| --- | --- | --- | --- | --- |
| CNc1ccc2oc(C[C@H]3O[C@@]4(CC[C@H]3C)O[C@H]([C@H](C)C(=O)c3ccc[nH]3)[C@H](C)C[C@H]4C)nc2c1C(=O)O [A23187] |  |  |  | Nitrite concentration [1]: ~ 18 μM; Cell death with A23187 stimulation ([2]; 293T/nNOS cells, after 10 h with A23187): no obvious cell death |
| N=C(Nc1ccc(CCNCc2cccc(Cl)c2)cc1)c1cccs1 [AR-R17477] | remained healthy | no obvious cytotoxicity | Neither compound 3 nor AR-R17477 inhibited cell growth |  |
| CCSC(N)=NCCC[C@H](N)C(=O)O [Et-TC, S-ethyl-L-thiocitrulline] |  |  |  | Selectivity in vitro for nNOS inhibition over eNOS (in words) [3]: more selective |
| CSC(N)=NCCC[C@H](N)C(=O)O [Me-TC, S-methyl-L-thiocitrulline] |  |  |  | Inhibition of nNOS over eNOS in rat tissue (in words) [4]: better than Et-TC |
| N=C(NCCC[C@H](N)C(=O)O)N[N+](=O)[O-] [NNA, N^ω-Nitro-L-arginine] | remained healthy |  |  | Cell death ([2]; 293T/nNOS cells under the experimental conditions of the inhibition assay): No cell death was observed |
| Cc1cc(N)nc(CC2CNCC2NCCNCCc2cccc(F)c2)c1 (centres unmarked) [compound 3, N-[4-(6-amino-4-methylpyridin-2-ylmethyl)pyrrolidin-3-yl]-N′-(3-fluorophenylethyl) ethane-1,2-diamine] |  | no obvious cytotoxicity | Neither compound 3 nor AR-R17477 inhibited cell growth |  |
